Among the data in ChEMBL document CHEMBL4351031, “The development of 2-acetylphenol-donepezil hybrids as multifunctional agents for the treatment of Alzheimer's disease” (Bioorg Med Chem Lett, 2019) are IC50, inhibition and Ratio IC50 values, retold here.

Data set [1] addresses Acetylcholinesterase (Electrophorus electricus, UniProt O42275). In words: Inhibition of electric eel AChE using acetylthiocholine iodide incubated for 15 mins as substrate by Ellman's method.
For data set [2], the target named is Cholinesterase (Equus caballus) (UniProt P81908). Briefly: Inhibition of equine serum BuChE using S-butyrylthiocholine chloride as substrate at 50 uM incubated for 15 mins by Ellman's method relative to control.
Data set [3] has as its target T1, Amine oxidase [flavin-containing] B (Homo sapiens, UniProt P27338).
T1 sequence (P27338 whole entry): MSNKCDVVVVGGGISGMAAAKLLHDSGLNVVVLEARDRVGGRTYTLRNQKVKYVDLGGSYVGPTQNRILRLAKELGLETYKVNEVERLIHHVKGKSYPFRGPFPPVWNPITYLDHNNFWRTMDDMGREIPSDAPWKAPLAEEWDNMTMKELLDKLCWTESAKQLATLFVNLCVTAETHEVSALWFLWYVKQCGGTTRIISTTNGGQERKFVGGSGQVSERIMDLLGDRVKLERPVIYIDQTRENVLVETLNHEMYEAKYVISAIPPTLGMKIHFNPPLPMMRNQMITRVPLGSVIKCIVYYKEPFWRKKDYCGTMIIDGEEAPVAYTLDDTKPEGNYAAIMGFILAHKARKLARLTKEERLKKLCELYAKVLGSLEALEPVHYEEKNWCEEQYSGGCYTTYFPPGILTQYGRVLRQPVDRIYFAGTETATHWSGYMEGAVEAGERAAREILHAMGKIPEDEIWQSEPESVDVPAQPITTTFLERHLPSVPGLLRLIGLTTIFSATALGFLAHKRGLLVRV
Briefly: Inhibition of human recombinant MAO-B using kynuramine as substrate measured after 30 mins by fluorimetric assay.

Data set [4] deals with T2, MAO-A (Homo sapiens, UniProt P21397).
T2 sequence (P21397 whole entry): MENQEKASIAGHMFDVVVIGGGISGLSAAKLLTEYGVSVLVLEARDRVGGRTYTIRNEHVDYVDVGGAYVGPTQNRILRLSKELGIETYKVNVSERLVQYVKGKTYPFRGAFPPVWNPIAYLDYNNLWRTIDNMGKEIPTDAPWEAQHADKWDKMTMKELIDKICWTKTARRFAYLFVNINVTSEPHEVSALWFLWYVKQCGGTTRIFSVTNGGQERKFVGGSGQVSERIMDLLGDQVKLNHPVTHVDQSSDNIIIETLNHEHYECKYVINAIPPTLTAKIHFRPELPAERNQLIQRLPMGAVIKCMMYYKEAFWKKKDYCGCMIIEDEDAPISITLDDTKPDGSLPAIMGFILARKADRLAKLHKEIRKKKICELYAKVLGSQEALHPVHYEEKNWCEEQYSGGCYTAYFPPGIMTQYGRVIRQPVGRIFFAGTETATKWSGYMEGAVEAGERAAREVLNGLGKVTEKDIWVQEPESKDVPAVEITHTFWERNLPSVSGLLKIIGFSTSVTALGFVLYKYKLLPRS
Briefly: Inhibition of human recombinant MAO-A using kynuramine as substrate at 10 uM measured after 30 mins by fluorimetric assay relative to control. The following applies: probe kynuramine.

Data set [5] concerns the target Cholinesterase (Equus caballus, UniProt P81908). Briefly: Inhibition of equine serum BuChE using S-butyrylthiocholine chloride as substrate incubated for 15 mins by Ellman's method. The method, boiled down: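 Modified Ellman method using equine serum BuChE. […] Values are the mean of three independent experiments, each run in triplicate, with SD.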
The nature of data set [6]: Selectivity index, ratio of IC50 for equine serum BuChE using S-butyrylthiocholine chloride as substrate to IC50 for electric eel AChE using acetylthiocholine iodide as substrate by Ellman's method. The method, boiled down: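 Selectivity index is IC50(eqBuChE)/IC50(EeAChE). Both IC50s come from the modified Ellman method, using Electrophorus electricus AChE and equine serum BuChE. Each IC50 is the mean of three independent experiments, each run in triplicate.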

Chain of Acetylcholinesterase (O42275 whole entry): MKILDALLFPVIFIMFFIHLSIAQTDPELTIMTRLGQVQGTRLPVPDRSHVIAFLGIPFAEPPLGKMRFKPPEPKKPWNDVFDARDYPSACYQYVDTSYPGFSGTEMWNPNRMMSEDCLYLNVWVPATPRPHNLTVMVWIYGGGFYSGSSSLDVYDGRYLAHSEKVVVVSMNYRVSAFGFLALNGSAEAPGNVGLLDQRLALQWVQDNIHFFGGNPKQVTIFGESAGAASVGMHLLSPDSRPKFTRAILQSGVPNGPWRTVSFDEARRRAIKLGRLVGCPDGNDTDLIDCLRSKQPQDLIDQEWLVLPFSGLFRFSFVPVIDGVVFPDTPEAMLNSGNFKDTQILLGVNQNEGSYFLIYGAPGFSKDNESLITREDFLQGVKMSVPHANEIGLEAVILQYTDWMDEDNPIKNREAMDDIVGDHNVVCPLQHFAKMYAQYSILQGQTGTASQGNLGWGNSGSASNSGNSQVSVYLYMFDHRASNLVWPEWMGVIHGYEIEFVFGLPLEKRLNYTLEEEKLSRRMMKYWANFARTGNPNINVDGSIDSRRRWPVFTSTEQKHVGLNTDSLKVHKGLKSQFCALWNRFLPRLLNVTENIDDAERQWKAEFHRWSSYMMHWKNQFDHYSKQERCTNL
Chain of Cholinesterase (Equus caballus) (P81908 whole entry): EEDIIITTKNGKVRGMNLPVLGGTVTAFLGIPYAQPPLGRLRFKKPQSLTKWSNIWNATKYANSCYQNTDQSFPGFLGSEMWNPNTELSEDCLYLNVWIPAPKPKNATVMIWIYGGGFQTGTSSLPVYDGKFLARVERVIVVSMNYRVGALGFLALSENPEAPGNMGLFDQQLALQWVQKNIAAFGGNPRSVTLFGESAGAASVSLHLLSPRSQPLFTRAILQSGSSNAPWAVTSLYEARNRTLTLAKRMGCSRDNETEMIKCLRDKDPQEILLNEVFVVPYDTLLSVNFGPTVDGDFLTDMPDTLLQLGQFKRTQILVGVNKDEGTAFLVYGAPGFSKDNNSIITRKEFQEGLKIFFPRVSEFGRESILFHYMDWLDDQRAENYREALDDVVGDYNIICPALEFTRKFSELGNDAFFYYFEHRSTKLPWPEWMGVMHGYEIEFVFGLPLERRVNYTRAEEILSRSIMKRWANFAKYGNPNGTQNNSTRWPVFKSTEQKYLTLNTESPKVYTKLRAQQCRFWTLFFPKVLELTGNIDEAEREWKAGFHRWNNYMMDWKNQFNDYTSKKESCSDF
Chain of Cholinesterase (P81908 whole entry): as above

Consider `CCN(CC)CCCCOc1ccc(C(C)=O)c(O)c1`, for which the IC50 in data set [1] was 20.9 µM; in data set [3], 22.2 µM. In addition, in data set [2], the inhibition was less than 5%. Moreover, the inhibition at 0.5 h, 10 µM in data set [4] was less than 10%.

On to `CC(=O)c1ccc(OCCCCCCCCCCN2CCC(Cc3ccccc3)CC2)cc1O`, for which the figures for the IC50 in data set [1] and in data set [3] were 9.2 µM and 21.6 µM, respectively. This molecule yielded an inhibition in data set [2] of 13.8%. Moreover, the inhibition at 0.5 h, 10 µM in data set [4] was less than 10%.

Take `CC(=O)c1ccc(OCCCCCCCCCN2CCC(Cc3ccccc3)CC2)cc1O`: the IC50 in data set [1] came to 8.5 µM; in data set [3], 27.9 µM. The inhibition in data set [2] was less than 5%. For the same molecule, in data set [4], the inhibition at 0.5 h, 10 µM is less than 10%.

Turning to `CC(=O)c1ccc(OCCCCCCCCCN2CCc3ccccc3C2)cc1O`, the figures for the IC50 in data set [1] and in data set [3] were 11.6 µM and 19.4 µM, respectively. Further, the inhibition in data set [2] was less than 5%. Also, the inhibition at 0.5 h, 10 µM in data set [4] was less than 10%.

With `CC(=O)c1ccc(OCCCCCCCCCCN2CCC(c3ccccc3)CC2)cc1O`, the IC50 in data set [1] turned out to be 18.4 µM; in data set [3] it was 14.2 µM. In data set [2], this molecule came in with an inhibition of 0.8%. For the same molecule, in data set [4], the inhibition at 0.5 h, 10 µM was less than 10%.

Regarding `CC(=O)c1ccc(OCCCN2CCC(Cc3ccccc3)CC2)cc1O`, the IC50 came to 11.7 µM in data set [1], 63.1 µM in data set [5] and 18.7 µM in data set [3]. Further, in data set [4], the inhibition at 0.5 h, 10 µM is less than 10%. Further, in data set [6], the Ratio IC50 stood at 5.4.

`CC(=O)c1ccc(OCCCCCCCCCCCCN2CCC(Cc3ccccc3)CC2)cc1O`: the half-inhibitory concentration (IC50) in data set [1] is 9.5 µM; in data set [3], 25.8 µM. In addition, in data set [2], the inhibition is less than 5%. Besides, the inhibition at 0.5 h, 10 µM in data set [4] is less than 10%.

Turning to `CCN(CCCCCCCCCCOc1ccc(C(C)=O)c(O)c1)Cc1ccccc1`, the IC50 came to 6.5 µM in data set [1], 50.7 µM in data set [5] and 23.4 µM in data set [3]. Besides, the inhibition at 0.5 h, 10 µM in data set [4] is less than 10%. For the same molecule, in data set [6], the Ratio IC50 was found to be 7.8.

On to `COc1cc2c(cc1OC)CN(CCCOc1ccc(C(C)=O)c(O)c1)CC2`, for which the IC50 turned out to be 10.1 µM in data set [1], 57.9 µM in data set [5] and 13.8 µM in data set [3]. For the same molecule, in data set [4], the inhibition at 0.5 h, 10 µM came to 8.1%. Also, the Ratio IC50 in data set [6] was found to be 5.7.

For the molecule `CCN(CC)CCCOc1ccc(C(C)=O)c(O)c1`, the IC50 in data set [1] was 26.7 µM; in data set [3] it was 16.1 µM. In data set [2], this molecule yielded an inhibition of less than 5%. Also, in data set [4], the inhibition at 0.5 h, 10 µM is less than 10%.

Turning to `CCN(CC)CCCCCCOc1ccc(C(C)=O)c(O)c1`, the IC50 in data set [1] came out at 16.3 µM; in data set [3] it was 22.1 µM. This molecule yielded an inhibition in data set [2] of less than 5%. Besides, the inhibition at 0.5 h, 10 µM in data set [4] is less than 10%.

As for `CCN(CCOc1ccc(C(C)=O)c(O)c1)Cc1ccccc1`, the figures for the concentration for half-maximal inhibition (IC50) in data set [1] and in data set [3] were 18.9 µM and 13.8 µM, respectively. Further, in data set [2], the inhibition was less than 5%. The inhibition at 0.5 h, 10 µM in data set [4] was less than 10%.

In the case of `CC(=O)c1ccc(OCCCCN2CCC(Cc3ccccc3)CC2)cc1O`, the 50% inhibitory concentration (IC50) in data set [1] came out at 8.9 µM; in data set [3] it was 13.5 µM. For the same molecule, in data set [2], the inhibition was less than 5%. Also, the inhibition at 0.5 h, 10 µM in data set [4] is less than 10%.

Take `CC(=O)c1ccc(OCCCN2CCc3ccccc3C2)cc1O`: the IC50 is 8.9 µM in data set [1] and 16.7 µM in data set [3]. In addition, in data set [2], the inhibition was less than 5%. The inhibition at 0.5 h, 10 µM in data set [4] was less than 10%.

Take `CC(=O)c1ccc(OCCCCCN2CCc3ccccc3C2)cc1O`: the results for the IC50 in data set [1] and in data set [3] were 7.5 µM and 15.2 µM, respectively. Further, in data set [2], the inhibition is less than 5%. Further, the inhibition at 0.5 h, 10 µM in data set [4] was less than 10%.

For the molecule `CC(=O)c1ccc(OCCCCCN2CCC(Cc3ccccc3)CC2)cc1O`, the IC50 in data set [1] is 8.2 µM; in data set [3] it was 20.8 µM. The inhibition in data set [2] was less than 5%. In data set [4], the inhibition at 0.5 h, 10 µM was less than 10%.

In the case of `CC(=O)c1ccc(OCCN2CCC(Cc3ccccc3)CC2)cc1O`, the concentration for half-maximal inhibition (IC50) in data set [1] is 16.5 µM; in data set [3] it was 22.8 µM. Further, the inhibition in data set [2] was less than 5%. Further, the inhibition at 0.5 h, 10 µM in data set [4] was less than 10%.

For `CCN(CC)CCOc1ccc(C(C)=O)c(O)c1`, the half-maximal inhibitory concentration (IC50) in data set [1] is 35.2 µM; in data set [3], 11.7 µM. In data set [2], the inhibition was less than 5%. For the same molecule, in data set [4], the inhibition at 0.5 h, 10 µM is less than 10%.
